Measured values: PMC4269301 (International journal of peptide research and therapeutics, 2014)
Square brackets hold non-standard residues; d marks the D form. Ends that are not written are not given here. Peptide text beside a SMILES is read from it. Nle = CCCC[C@H](N)C(=O)O

T1: GRK2 (Homo sapiens, UniProt P25098, S670A)
T1 sequence (P25098 1-689 S670A): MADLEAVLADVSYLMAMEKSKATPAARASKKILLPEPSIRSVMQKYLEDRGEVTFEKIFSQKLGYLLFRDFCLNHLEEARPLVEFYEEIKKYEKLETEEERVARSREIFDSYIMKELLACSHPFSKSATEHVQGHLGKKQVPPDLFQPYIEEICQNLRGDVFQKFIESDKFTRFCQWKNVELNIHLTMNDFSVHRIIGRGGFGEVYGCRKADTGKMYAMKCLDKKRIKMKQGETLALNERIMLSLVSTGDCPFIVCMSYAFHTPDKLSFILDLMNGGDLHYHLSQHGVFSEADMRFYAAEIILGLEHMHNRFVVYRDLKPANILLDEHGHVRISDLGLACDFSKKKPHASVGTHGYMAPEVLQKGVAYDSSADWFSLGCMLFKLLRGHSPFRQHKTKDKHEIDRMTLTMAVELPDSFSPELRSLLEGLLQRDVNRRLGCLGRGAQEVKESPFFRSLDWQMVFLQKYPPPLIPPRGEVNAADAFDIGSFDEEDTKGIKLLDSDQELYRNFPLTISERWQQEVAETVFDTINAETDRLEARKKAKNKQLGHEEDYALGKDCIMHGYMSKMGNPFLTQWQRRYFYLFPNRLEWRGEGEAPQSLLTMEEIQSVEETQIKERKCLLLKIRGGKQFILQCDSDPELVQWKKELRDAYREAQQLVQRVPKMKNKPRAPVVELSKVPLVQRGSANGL

T2: GRK7 (Homo sapiens, UniProt Q8WTQ7)
T2 sequence (Q8WTQ7 1-553): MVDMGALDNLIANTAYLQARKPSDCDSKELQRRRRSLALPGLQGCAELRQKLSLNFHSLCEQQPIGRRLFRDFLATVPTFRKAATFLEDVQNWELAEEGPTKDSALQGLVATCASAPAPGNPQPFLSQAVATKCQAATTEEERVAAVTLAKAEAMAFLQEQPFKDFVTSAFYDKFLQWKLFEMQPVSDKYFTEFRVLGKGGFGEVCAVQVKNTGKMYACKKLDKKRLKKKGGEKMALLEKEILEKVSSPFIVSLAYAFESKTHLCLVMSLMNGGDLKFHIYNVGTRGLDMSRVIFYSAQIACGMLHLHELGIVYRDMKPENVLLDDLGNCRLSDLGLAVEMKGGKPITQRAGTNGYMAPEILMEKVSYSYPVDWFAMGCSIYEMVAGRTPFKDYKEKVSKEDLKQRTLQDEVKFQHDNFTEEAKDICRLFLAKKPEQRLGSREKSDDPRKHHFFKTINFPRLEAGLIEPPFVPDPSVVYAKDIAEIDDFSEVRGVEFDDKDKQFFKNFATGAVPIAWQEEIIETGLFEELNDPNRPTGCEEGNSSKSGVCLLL

B1: α3 (61–71) peptide of GRK5 (peptide)
peptide: Ac-PIGRLLFRQFC-NH2
B2: Gα transducin C-tail peptide TCT (340–350) K341L (peptide)
peptide: Ac-ILENLKDCGLF-NH2

Experiments:
GRK2 [1] = molecular target: T1, GRK2; test: GRK2 phosphorylation of tubulin; type: biochemical; settings: for % inhibition of GRK2 phosphorylation of tubulin: 100 μM peptide, 100 nM GRK2, 60 min; for % inhibition of GRK2 phosphorylation of tubulin / Effect on GRK2 phosphorylation of tubulin, basal activity: 0.5 μM tubulin, 30 °C; for Effect on GRK2 phosphorylation of tubulin, basal activity: 60 min
Outline: (§1)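 Bovine brain tubulin 500 nM with 100 nM GRK2 (His₆, S670A, Sf9-expressed) or human His₆-GRK5; 20 mM Tris pH 7.5, 1 mM EDTA, 10 mM MgCl₂, 5 μM DTT, 100 μM [γ³²P]ATP; 60 min, 30 °C. 12 % SDS-PAGE; ³²P-tubulin counted from excised bands or by autoradiogram densitometry. Mean ± SEM, ≥4 experiments in duplicate, % of control; one-way ANOVA.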

GRK6 [2] = test: GRK6 phosphorylation of light-activated rhodopsin; type: biochemical, human; settings: peptides 10, 30 and 100 μM; four or more experiments in duplicate
Outline: (§2)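 Light-activated (475 nm, 30 s) rhodopsin, 0.5 μM, from urea-stripped bovine ROS. Kinase was purified GRK2 (His₆, S670A, Sf9/baculovirus, Ni-IMAC) or N-terminal His₆ full-length human GRK6, at 10–100 nM. Buffer: 20 mM Tris pH 7.5, 10 mM MgCl₂, 1 mM EDTA, 100 μM [γ³²P]ATP; peptides in DMSO (2–4 %). Ran 5 min, then SDS-PAGE and autoradiography. ≥4 experiments in duplicate, % of control.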

GRK5 [3] = molecular target: T3, GRK5 (Homo sapiens, UniProt P34947); test: GRK5 phosphorylation of light-activated rhodopsin; type: biochemical; settings: for Inhibition of GRK5 phosphorylation of rhodopsin: peptides 10, 30 and 100 μM, four or more experiments in duplicate; for inhibition at 100 µM: read-out: % Inhibition (100 μM) of GRK5 phosphorylation of rhodopsin
GRK7 = molecular target: T2, GRK7; test: GRK7 phosphorylation of light-activated rhodopsin; type: biochemical; settings: for Inhibition of GRK7 phosphorylation of rhodopsin: peptides 10, 30 and 100 μM, four or more experiments in duplicate
Outline: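 Substrate is urea-stripped bovine rod outer segment rhodopsin (0.5 μM in reaction buffer; 0.5–4 μM per legend), light-activated at 475 nm for 30 s. Peptides are dissolved in DMSO (2–4% final) and quantified by A280. Results are normalised to the no-peptide control as mean ± SEM.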

GRK5 [4] = molecular target: T3, GRK5; test: GRK5 phosphorylation of tubulin; type: biochemical; settings: for % inhibition of GRK5 phosphorylation of tubulin: 100 μM peptide, 100 nM GRK5, 60 min; for % inhibition of GRK5 phosphorylation of tubulin / Effect on GRK5 phosphorylation of tubulin, basal activity: 0.5 μM tubulin, 30 °C; for Effect on GRK5 phosphorylation of tubulin, basal activity: 60 min
Outline: as §1

GRK2 [5] = molecular target: T1, GRK2; test: GRK2 phosphorylation of light-activated rhodopsin; type: biochemical; settings: peptides 10, 30 and 100 μM; four or more experiments in duplicate
Outline: as §2

[6] = system: PKA site pS-262 of the β2AR in WT-β2AR cells; test: Intact-cell PKA site phosphorylation of the β2AR; type: cell-based; settings: 100 μM, 20 min pretreatment, 20 nM ISO
Outline: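 HEK293 cells stably expressing FLAG-β2AR (2–4 pmol/mg) on poly-L-lysine; 20 min with 100 μM TAT-tagged peptide, TAT or DMSO, then 20 nM ISO in 0.1 mM ascorbate/1 mM thiourea pH 7, or carrier, 5 min at 37 °C. Lysates on 12 % SDS-PAGE, immunoblot anti-pS262, reprobed anti-C-tail for normalisation. ≥4 experiments in duplicate, % of control.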

adenylyl cyclase (AC) = test: Adenylyl cyclase activity in membranes from WT-β2AR cells; type: biochemical; settings: 100 μM peptide, 10 min, 30 °C
[7] = system: GRK site pS-(355,356) of the β2AR in WT-β2AR cells; test: Intact-cell GRK site phosphorylation of the β2AR; type: cell-based; settings: 100 μM, 20 min pretreatment, 20 nM ISO
GRK6 [8] = settings: ref previous study of the α9 peptide (Baameur et al. 2010); cited from earlier work
[9] = molecular target: Human His6-tagged GRK5 (human) (UniProt P34947)
[10] = molecular target: Human His6-tagged GRK5 (human) (UniProt P34947); remark: listed apart in the source
[11] = molecular target: light-activated rhodopsin in urea-stripped bovine rod outer segments (bovine) (UniProt P02699)
light-activated rhodopsin in urea-stripped bovine rod outer segments (bovine), sequence (P02699 whole entry): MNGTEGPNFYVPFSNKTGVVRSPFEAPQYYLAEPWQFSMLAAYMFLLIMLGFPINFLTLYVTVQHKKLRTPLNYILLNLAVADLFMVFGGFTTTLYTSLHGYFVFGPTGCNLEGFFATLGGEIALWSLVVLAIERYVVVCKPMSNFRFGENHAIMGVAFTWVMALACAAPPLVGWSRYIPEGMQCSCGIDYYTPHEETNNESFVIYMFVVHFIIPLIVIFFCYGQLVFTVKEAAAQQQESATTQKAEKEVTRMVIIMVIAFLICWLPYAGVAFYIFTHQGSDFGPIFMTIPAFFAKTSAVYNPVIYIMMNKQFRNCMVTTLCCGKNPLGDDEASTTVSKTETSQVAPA

T3 sequence (P34947 whole entry): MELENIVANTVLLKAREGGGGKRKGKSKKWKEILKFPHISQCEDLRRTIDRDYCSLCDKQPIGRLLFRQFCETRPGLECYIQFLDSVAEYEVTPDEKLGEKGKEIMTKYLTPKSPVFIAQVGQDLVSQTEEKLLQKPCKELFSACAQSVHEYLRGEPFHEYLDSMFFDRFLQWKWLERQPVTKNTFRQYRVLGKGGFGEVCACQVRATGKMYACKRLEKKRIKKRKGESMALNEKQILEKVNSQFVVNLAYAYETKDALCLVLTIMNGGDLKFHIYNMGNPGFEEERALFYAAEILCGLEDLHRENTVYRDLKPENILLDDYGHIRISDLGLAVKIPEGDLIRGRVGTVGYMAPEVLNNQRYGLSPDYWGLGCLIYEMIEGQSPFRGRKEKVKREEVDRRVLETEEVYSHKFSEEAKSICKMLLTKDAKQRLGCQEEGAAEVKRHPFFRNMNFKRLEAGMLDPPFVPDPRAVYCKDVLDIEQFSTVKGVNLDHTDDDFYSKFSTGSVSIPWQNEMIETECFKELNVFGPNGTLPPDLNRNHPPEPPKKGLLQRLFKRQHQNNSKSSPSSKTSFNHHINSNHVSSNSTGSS
Human His6-tagged GRK5 (human), sequence (P34947 whole entry): as above

Row | Molecule | Inhibition of GRK6 phosphorylation of rhodopsin (GRK6 [2]) | IC50 (GRK5 [3]) | Inhibition of GRK5 phosphorylation of rhodopsin (GRK5 [3]) | Inhibition of GRK7 phosphorylation of rhodopsin (GRK7) | % inhibition of GRK5 phosphorylation of tubulin (GRK5 [4]) | Inhibition of GRK2 phosphorylation of rhodopsin (GRK2 [5]) | Effect on GRK2 phosphorylation of tubulin, basal activity (GRK2 [1]) | further results
1 | CCCC[C@H](NC(=O)[C@H](CO)NC(C)=O)C(=O)N[C@@H](Cc1ccccc1)C(=O)N[C@@H](Cc1ccccc1)C(=O)N[C@@H](CC(=O)O)C(=O)N[C@@H](C)C(=O)N[C@@H](Cc1ccccc1)C(=O)N[C@@H](CC(C)C)C(=O)N[C@@H](CCC(N)=O)C(=O)N[C@@H](Cc1c[nH]c2ccccc12)C(=O)N[C@@H](CCCCN)C(=O)N[C@@H](Cc1c[nH]c2ccccc12)C(=O)N[C@@H](CC(C)C)C(=O)N[C@@H](CCC(=O)O)C(=O)N[C@@H](CCCNC(=N)N)C(N)=O [Peptide R169A] (Ac-S[Nle]FFDAFLQWKWLER-NH2) | inhibited | 7.2 ± 4.8 µM | inhibited | inhibited | 60–80% | less inhibition | – | IC50 (GRK2 [1]): ~30 µM; % inhibition of GRK2 phosphorylation of tubulin (GRK2 [1]): 60–80%; inhibition at 100 µM (GRK5 [3]): 98%; IC50 (GRK5 [4]): ~30 µM
2 | CC(=O)NCC(=O)N[C@@H](CCCNC(=N)N)C(=O)N[C@@H](CCCCN)C(=O)N[C@@H](CCCCN)C(=O)N[C@@H](CCCNC(=N)N)C(=O)N[C@@H](CCCNC(=N)N)C(=O)N[C@@H](CCC(N)=O)C(=O)N[C@@H](CCCNC(=N)N)C(=O)N[C@@H](CCCNC(=N)N)C(=O)N[C@@H](CCCNC(=N)N)C(=O)N1CCC[C@H]1C(=O)N1CCC[C@H]1C(=O)N[C@@H](CCC(N)=O)C(N)=O [TAT] | – | – | – | – | – | – | – | Effect on PKA site (S262) phosphorylation of the β2AR in intact cells [6]: did not inhibit; Effect on ISO-stimulated AC activity (adenylyl cyclase (AC); 1 μM ISO): without effect; Effect on FSK-stimulated AC activity (adenylyl cyclase (AC); 20 μM FSK): without effect; Effect on GRK phosphorylation of β2AR in intact cells [7]: did not inhibit
3 | CCCC[C@H](NC(=O)[C@H](CO)NC(C)=O)C(=O)N[C@@H](Cc1ccccc1)C(=O)N[C@@H](Cc1ccccc1)C(=O)N[C@@H](CC(=O)O)C(=O)N[C@@H](CCCNC(=N)N)C(=O)N[C@@H](Cc1ccccc1)C(=O)N[C@@H](CC(C)C)C(=O)N[C@@H](CCC(N)=O)C(=O)N[C@@H](Cc1c[nH]c2ccccc12)C(=O)N[C@@H](CCCCN)C(=O)N[C@@H](Cc1c[nH]c2ccccc12)C(=O)N[C@@H](CC(C)C)C(=O)N[C@@H](CCC(=O)O)C(=O)N[C@@H](CCCNC(=N)N)C(N)=O [α9 (164–178)] (Ac-S[Nle]FFDRFLQWKWLER-NH2) | – | 15.9 ± 4.3 µM | – | – | – | – | – | Inhibition of GRK6 (previous study) (GRK6 [8]): no inhibition; inhibition at 100 µM (GRK5 [3]): 89%
4 | CCCC[C@H](NC(=O)[C@H](CCC(=O)O)NC(=O)[C@H](CC(N)=O)NC(=O)[C@H](CCC(N)=O)NC(=O)[C@H](Cc1c[nH]c2ccccc12)NC(=O)[C@@H]1CCCN1C(=O)[C@@H](NC(=O)[C@H](CO)NC(=O)[C@@H](NC(C)=O)C(C)C)[C@@H](C)CC)C(=O)N[C@H](C(=O)N[C@@H](CCC(=O)O)C(N)=O)[C@@H](C)CC [α10] (Ac-VSIPWQNE[Nle]IE-NH2) | inhibited | – | inhibited | inhibited | ~ 45% | less inhibition | not significant | –
5 | Ac-ILENLKDCGLF-NH2 [TCT, reference compound] | showed inhibition | ~10 µM | showed inhibition | showed inhibition | – | relatively inactive | no significant effect | Effect on GRK5 phosphorylation of tubulin, basal activity (GRK5 [4]): no significant effect
6 | Ac-PIGRLLFRQFC-NH2 [α3] | little activity | – | inhibited | inhibited | 60–80% | inhibited | – | IC50 (GRK2 [1]): ~30 µM; % inhibition of GRK2 phosphorylation of tubulin (GRK2 [1]): 60–80%; IC50 (GRK5 [4]): ~30 µM
7 | MELENIVANTVLLKAR-NH2 [N-Ter] | less potent inhibitor | 5 to 10 µM | reasonably potent inhibitor | reasonably potent inhibitor | – | less potent inhibitor | no significant effect | IC50 (GRK7): 5 to 10 µM; Effect on GRK5 phosphorylation of tubulin, basal activity (GRK5 [4]): no significant effect
8 | α9 (164–178) peptide of GRK5 | – | – | – | – | – | – | – | GRK5 phosphorylation of light-activated rhodopsin: IC50 of inhibition [9]: 15.9 µM
9 | B1 | – | – | – | – | – | – | – | GRK5 phosphorylation of tubulin: IC50 of inhibition [10]: 30 µM
10 | B2 | – | – | – | – | – | – | – | GRK5 phosphorylation of light-activated rhodopsin: IC50 of inhibition [11]: 10 µM
